Hits are enriched below; roughly 3.8% of the tested compounds scored in any of these assays.
KCNK9 inh – inhibitors of human KCNK9 two-pore domain potassium channel; Q9NPC2; HEK293 KCNK9, FluxOR thallium flux fluorescence; hits give low values; B-score at 10 µM; actives 1.2% (n = 310,000);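 active means ratio B-score over 3 SD below the library mean, with starting fluorescence within 5 SD of its mean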;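 further: negative B-score means less thallium flux so channel inhibition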
hERG protect – compounds protecting human hERG from proarrhythmic drug block. CHO-hERG, FluxOR thallium flux, dofetilide IC70 present. activation (rescue from dofetilide block), less the hit threshold, % at 10 µM. actives 0.51% (n = 310,000);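 active means activation above the mean of controls blocked by dofetilide plus 5 SD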;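 further: thallium influx through hERG after potassium depolarization seen as dye fluorescence rise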
Kir21 inh – Kir2.1 (mouse) channel inhibition; P35561; HEK293-Kir2.1, FluxOR thallium flux fluorescence; hits give low values; B-score at 10 µM; actives 0.85% (n = 310,000);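 active means fluorescence ratio B-score at or below minus 3 SD of library scores, with starting-brightness B-score within 2 SD, cut at about -4.2 in these data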;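 further: channel flux triggered by added potassium and thallium sulfate stimulus; B-score of peak minus minimum fluorescence over baseline after thallium stimulus; more negative B-score means stronger Kir2.1 block with less thallium influx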
KCNQ1 inh – blocks the human KCNQ1 potassium channel; P51787; CHO-K1 KCNQ1, FluxOR thallium flux fluorescence; hits give high values; B-score at 10 µM; actives 1.3% (n = 310,000); AID 2642;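 active means compounds whose thallium flux B-score, printed positive for inhibition, exceeds three library SD while starting fluorescence stays within three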;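 further: channel opened by potassium depolarization with thallium stimulus after 20 min compound exposure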
KCNQ1 act – potentiates or activates the human KCNQ1 potassium channel | P51787 | actives 0.35% (n = 310,000) | B-score at 10 µM | CHO-K1 KCNQ1, thallium flux FluxOR fluorescence; hits give high values;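 active means fluorescence ratio B-score, a plate-corrected score, at least three library SD, with initial intensity B-score within 5 SD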
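System: Stable KCNQ1 CHO-K1 line | Incubation: 90 min dye loading and 20 min compound exposure, both at room temperature | Measure: Ratio B score | Medium: Assay buffer for compound exposure, DMSO matched across wells | Compound dosing: Single-concentration screen | Probe or stimulus: K+/Tl+ depolarizing stimulus | Measured by: Kinetic FluxOR fluorescence, 10 s baseline plus 110 s post-stimulus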
KCNK3 inh – human KCNK3 channel inhibition, primary screen | actives 0.84% (n = 340,000) | CHO-KCNK3 thallium flux, FluxOR fluorescence; hits give low values | O14649 | B-score at 10 µM;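 active means B-score under library mean minus 4 SD, starting fluorescence ratio at most library mean plus 5 SD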;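 further: more negative B-score means stronger inhibition of thallium flux through KCNK3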
Target sequence (O14649 whole entry, looked up): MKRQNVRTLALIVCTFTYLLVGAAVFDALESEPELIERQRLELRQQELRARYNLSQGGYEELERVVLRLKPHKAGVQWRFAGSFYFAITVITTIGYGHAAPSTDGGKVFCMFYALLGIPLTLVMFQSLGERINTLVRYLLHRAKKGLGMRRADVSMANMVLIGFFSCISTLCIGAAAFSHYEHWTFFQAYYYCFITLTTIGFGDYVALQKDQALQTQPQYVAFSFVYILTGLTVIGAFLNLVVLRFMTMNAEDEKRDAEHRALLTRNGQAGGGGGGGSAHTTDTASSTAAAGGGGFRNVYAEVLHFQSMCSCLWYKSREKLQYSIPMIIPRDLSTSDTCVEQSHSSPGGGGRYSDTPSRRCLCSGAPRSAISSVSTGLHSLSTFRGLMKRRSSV
Numbers without * were called inactive.

`OCC[C@@H]1C[C@H](O)[C@@H](O)[C@]2(OCCc3ccccc32)O1` gave KCNK9 inh inactive, hERG protect 0, Kir21 inh 1.1, KCNQ1 inh inactive, KCNQ1 act inactive and KCNK3 inh inactive.
For CCC(=NCCc1c(C)[nH]c2ccc(OC(F)(F)F)cc12)C1=C(O)CC(c2ccccc2)CC1=O (stereo not drawn) the results were KCNK9 inh inactive, hERG protect -15, Kir21 inh 2.5, KCNQ1 inh inactive, KCNQ1 act inactive and KCNK3 inh inactive.
Screening CCCc1nnc(NC(=O)CCC(=O)NC2CCCCCC2)s1 returned KCNK9 inh inactive, hERG protect -7, Kir21 inh 1.7, KCNQ1 inh inactive, KCNQ1 act inactive and KCNK3 inh inactive.
Screening Cc1c(C)c2ccc(OCC(=O)Nc3ccc(S(N)(=O)=O)cc3)c(C)c2oc1=O returned KCNK9 inh inactive, hERG protect -9, Kir21 inh 0.71, KCNQ1 inh inactive, KCNQ1 act inactive and KCNK3 inh inactive.
CCS(=O)(=O)n1nc(-c2ccc(Cl)cc2)nc1SCc1ccccc1 was read as KCNK9 inh inactive, hERG protect -15, Kir21 inh -0.76, KCNQ1 inh 10* and KCNQ1 act inactive.
For CC(O)CNCCCOc1ccc(Cl)cc1C(C)(C)C (stereo not drawn) the results were KCNK9 inh inactive, hERG protect -18, Kir21 inh -6.2*, KCNQ1 inh inactive, KCNQ1 act inactive and KCNK3 inh inactive.
`COCCN(C(=O)c1snc(C(N)=O)c1N)C(C(=O)NC1CCCCC1)c1ccc(F)cc1` (stereo not drawn) gave KCNK9 inh inactive, hERG protect -7, Kir21 inh 0.97, KCNQ1 inh inactive, KCNQ1 act inactive and KCNK3 inh inactive.
`Cn1c(SCC(=O)NCCc2ccccc2)ncc(C(=O)Nc2ccc(F)cc2)c1=O` gave KCNK9 inh inactive, hERG protect -12, Kir21 inh 0.07, KCNQ1 inh inactive, KCNQ1 act inactive and KCNK3 inh inactive.
For CCc1nnc(SCC(=O)Nc2ccccc2)nc1CC the results were KCNK9 inh inactive, hERG protect 4.9*, Kir21 inh 1.3, KCNQ1 inh inactive, KCNQ1 act inactive and KCNK3 inh inactive.
`OC(CNCc1ccccc1)(c1ccccc1)c1ccccc1` gave KCNK9 inh inactive, hERG protect -10, Kir21 inh -4.6*, KCNQ1 inh inactive, KCNQ1 act inactive and KCNK3 inh inactive.
For Cn1c(=O)c([N+](=O)[O-])c(Cl)c2ccccc21 the results were KCNK9 inh inactive, hERG protect -30, Kir21 inh -1.7, KCNQ1 inh 9*, KCNQ1 act inactive and KCNK3 inh inactive.
Screening O=C(CN1CCN(Cc2ccccc2F)CC1)Nc1ccccc1Cl returned KCNK9 inh inactive, hERG protect -1, Kir21 inh 0.52, KCNQ1 inh inactive, KCNQ1 act inactive and KCNK3 inh inactive.
For CCC1(O)CC(c2ccccc2)=NN1C(=O)c1ccccc1F (stereo not drawn) the results were KCNK9 inh inactive, hERG protect -2, Kir21 inh 0.83, KCNQ1 inh inactive, KCNQ1 act inactive and KCNK3 inh inactive.
`CC(C)(C)c1cc(Cl)ccc1OCCn1ccnc1` gave KCNK9 inh inactive, hERG protect 0, Kir21 inh -5.6*, KCNQ1 inh inactive, KCNQ1 act inactive and KCNK3 inh inactive.
Screening COc1ccc(-c2ccc3c(c2)S(=O)(=O)c2cccc(C(=O)N4CCN(c5c(Cl)cncc5Cl)CC4)c2C3=O)cc1OC returned KCNK3 inh inactive.
`Cc1ccc(C)c(-c2cc(C(=O)Nc3sc(C)c(C)c3C(N)=O)c3ccccc3n2)c1` gave KCNK9 inh inactive, hERG protect -16, Kir21 inh 0.34, KCNQ1 inh 6*, KCNQ1 act inactive and KCNK3 inh inactive.
For O=C(Nc1ccc2nc3n(c(=O)c2c1)CCCCC3)C(=O)N1CCN(c2ccc(F)cc2)CC1 the results were KCNK9 inh inactive, hERG protect -12, Kir21 inh 0.93, KCNQ1 inh inactive, KCNQ1 act inactive and KCNK3 inh inactive.
`CCCC(=O)C1=C(O)C(C(=O)OC)C(C)(C)CC1=Nc1cccc2ccccc12` (stereo not drawn) gave KCNK9 inh inactive, hERG protect -4, Kir21 inh -1.8, KCNQ1 inh 6*, KCNQ1 act inactive and KCNK3 inh inactive.
Screening O=S(=O)(NC1CCCCC1Oc1ccccc1)c1ccc(Cl)cc1 (stereo not drawn) returned KCNK9 inh inactive, hERG protect -9, Kir21 inh -3.7, KCNQ1 inh inactive, KCNQ1 act inactive and KCNK3 inh inactive.
`CCN(CCC(=O)Nc1ccc(Br)c(C)c1)Cc1ccccc1` gave KCNK9 inh inactive, hERG protect -8, Kir21 inh -5.7*, KCNQ1 inh 8*, KCNQ1 act inactive and KCNK3 inh inactive.
`Nc1ccc(S(=O)(=O)N2CCCc3ccccc32)cc1` gave KCNK9 inh inactive, hERG protect -5, Kir21 inh -5.7*, KCNQ1 inh inactive, KCNQ1 act inactive and KCNK3 inh inactive.
Screening CCCn1c(COc2ccccc2OC)nc2ccccc21 returned KCNK9 inh inactive, hERG protect -12, Kir21 inh -4.3*, KCNQ1 inh inactive, KCNQ1 act inactive and KCNK3 inh inactive.
For CC(C)(C)OC(=O)NCCCCCc1nnc(SCC(N)=O)o1 the results were KCNK9 inh inactive, hERG protect 4.6*, Kir21 inh 0.36, KCNQ1 inh inactive, KCNQ1 act inactive and KCNK3 inh inactive.
For Cc1nnc(SCCCN2C(=O)c3ccccc3C2=O)o1 the results were KCNK9 inh inactive, hERG protect -11, Kir21 inh -1.4, KCNQ1 inh inactive, KCNQ1 act inactive and KCNK3 inh inactive.
Screening CCOc1cc(/C=N/NC(=O)COc2ccc(Cl)cc2)ccc1OS(=O)(=O)c1ccccc1 returned KCNK9 inh inactive, hERG protect -16, Kir21 inh -0.53, KCNQ1 inh inactive, KCNQ1 act inactive and KCNK3 inh inactive.
`S=C(Nc1ccc2nccnc2c1)N1CCOCC1` gave KCNK9 inh inactive, hERG protect -6, Kir21 inh 0.47, KCNQ1 inh inactive, KCNQ1 act inactive and KCNK3 inh inactive.
For CC(C)Oc1ccc(CN2CCCC(CO)(Cc3ccccc3)C2)cc1CO (stereo not drawn) the results were KCNK9 inh inactive, hERG protect -6, Kir21 inh -1.4, KCNQ1 inh inactive, KCNQ1 act inactive and KCNK3 inh inactive.

Screening results deposited in PubChem by Johns Hopkins Ion Channel Center.
